Results from ChEMBL document CHEMBL1140316, “Synthesis and immunosuppressive activity of new artemisinin derivatives. 1. [12(beta or alpha)-Dihydroartemisininoxy]phen(ox)yl aliphatic acids and esters” (J Med Chem, 2005).

Columns and labels:
T-cell = test: In vitro concentration of compound required to inhibit ConA-induced T cell proliferation to 50% in BALB/c mice; format: functional, cell-based; settings: Mus musculus
Outline: (§1)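 Fresh spleen cells from male BALB/c mice (7–9 weeks); 5 × 10^5 cells per well in RPMI 1640 with 10% FBS, penicillin/streptomycin, 37 °C, 5% CO2, 48 h, with test compounds at varied concentrations. Stimulated with 5 µg/mL ConA (T cells) or 10 µg/mL LPS (B cells). Proliferation read as [3H]thymidine uptake over an 8 h pulse (20 kBq/well), scintillation counting. IC50 is the concentration that inhibits proliferation to 50% of control.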

[1] = In vitro concentration of compound required to inhibit LPS-induced B cell proliferation to 50% in BALB/c mice; format: functional, cell-based; settings: Mus musculus; outline: as §1
Mus musculus [2] = species on record: Mus musculus; test: Ratio of concentration that reduced cell viability to inhibitory concentration for ConA-induced T cell proliferation; format: functional
Mus musculus [3] = species on record: Mus musculus; test: In vitro concentration of compound required to reduced spleen cell viability to 50% in BALB/c mice; format: functional
Outline: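 Male BALB/c mouse spleen cells (7–9 weeks), erythrocytes lysed with ammonium chloride, 5 × 10^5 cells per well in RPMI 1640/10% FBS with antibiotics. Exposed to a range of compound concentrations for 48 h at 37 °C, 5% CO2. MTT (5 mg/mL stock) added for the final 5 h, then SDS/DMF lysis buffer (pH 7.2) for 6–7 h. Absorbance read at 570 nm; CC50 is the concentration reducing viability to 50%.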

Mus musculus [4] = species on record: Mus musculus; test: Ratio of concentration that reduced cell viability to inhibitory concentration for LPS-induced B cell proliferation; format: functional

SMILES | IC50 (T-cell) [µM] | IC50 [1] [µM] | Selectivity index (Mus musculus [2]) | CC50 (Mus musculus [3]) [µM] | Selectivity index (Mus musculus [4])
C[C@H]1[C@@H](Oc2ccc(CC(=O)O)cc2)O[C@@H]2O[C@]3(C)CCC4[C@H](C)CC[C@@H]1[C@]42OO3 (some centres not stated) | 11.8 | 10.2 | >9 | > 100 | >10
C[C@H]1[C@@H](Oc2cccc(OC(=O)CCC(=O)O)c2)O[C@@H]2O[C@]3(C)CCC4[C@H](C)CC[C@@H]1[C@]42OO3 (some centres not stated) | 0.327 | 0.265 | 161 | 52.7 | 199
CCOC(=O)CNC(=O)c1ccc(O[C@H]2O[C@@H]3O[C@]4(C)CC[C@H]5[C@H](C)CC[C@@H]([C@H]2C)[C@@]35OO4)cc1 | 2.53 | 0.0537 | 51 | 130 | 2421
CC(Oc1cccc(OC2O[C@@H]3O[C@]4(C)CC[C@H]5[C@H](C)CC[C@@H]([C@H]2C)[C@@]35OO4)c1)C(=O)O (some centres not stated) | 8.6 | 0.74 | 4 | 35.1 | 47
CCOC(=O)C(C)Oc1ccc(OC2O[C@@H]3OC4(C)CCC5[C@H](C)CC[C@@H]([C@H]2C)[C@]53OO4)cc1 (single isomer, unassigned) | 0.26 | 0.85 | >385 | > 100 | >118
CC(C(=O)O)c1ccc(O[C@H]2O[C@@H]3OC4(C)CCC5[C@H](C)CC[C@@H]([C@H]2C)[C@]53OO4)cc1 (single isomer, unassigned) | 3.6 | 8.6 | 17 | 59.6 | 7
CC(Oc1cccc(O[C@@H]2OC3OC4(C)CCC5[C@H](C)CC[C@@H]([C@H]2C)[C@@]35OO4)c1)C(=O)O (single isomer, unassigned) | 7.64 | 1.05 | 1 | 5.54 | 5
C[C@H]1[C@@H](Oc2ccc(OCC(=O)O)cc2)OC2OC3(C)CCC4[C@H](C)CC[C@@H]1[C@@]24OO3 (single isomer, unassigned) | 5.34 | 5.98 | 66 | 354 | 59
COC(=O)Cc1ccc(O[C@H]2O[C@@H]3OC4(C)CCC5[C@H](C)CC[C@@H]([C@H]2C)[C@]53OO4)cc1 (single isomer, unassigned) | 0.713 | 0.179 | 11 | 8 | 45
COc1ccccc1OC(=O)C(C)Oc1cccc(O[C@H]2O[C@@H]3OC4(C)CC[C@H]5[C@H](C)CC[C@@H]([C@H]2C)[C@@]35OO4)c1 (single isomer, unassigned) | 4.12 | 0.57 | 1 | 2.99 | 5
CCOC(=O)C(C)Oc1cccc(OC2OC3OC4(C)CC[C@H]5[C@H](C)CC[C@@H]([C@H]2C)[C@@]35OO4)c1 (single isomer, unassigned) | 1.73 | 0.35 | 1 | 1.36 | 4
CC(Oc1ccc(OC2O[C@@H]3OC4(C)CC[C@H]5[C@H](C)CC[C@@H]([C@H]2C)[C@@]35OO4)cc1)C(=O)O (single isomer, unassigned) | 7.27 | 0.86 | >14 | > 100 | >116
C[C@H]1[C@@H](Oc2ccc(OCC(=O)OCCN(C)C)cc2)O[C@@H]2OC3(C)CC[C@H]4[C@H](C)CC[C@@H]1[C@@]24OO3 (single isomer, unassigned) | 1.96 | 0.0496 | 1 | 2.08 | 42
COC(=O)CCc1ccc(O[C@H]2O[C@@H]3OC4(C)CC[C@H]5[C@H](C)CC[C@@H]([C@H]2C)[C@@]35OO4)cc1 (single isomer, unassigned) | 0.138 | 0.0178 | 302 | 41.7 | 2343
COc1ccccc1OC(=O)C(C)Oc1ccc(O[C@H]2O[C@@H]3OC4(C)CC[C@H]5[C@H](C)CC[C@@H]([C@H]2C)[C@@]35OO4)cc1 (single isomer, unassigned) | 2.33 | 0.27 | 17 | 39.1 | 145
COC(=O)C(C)c1ccc(O[C@H]2O[C@@H]3OC4(C)CC[C@H]5[C@H](C)CC[C@@H]([C@H]2C)[C@@]35OO4)cc1 (single isomer, unassigned) | 0.0137 | 0.78 | 477 | 6.53 | 8
COC(=O)COc1ccc(O[C@H]2OC3OC4(C)CC[C@H]5[C@H](C)CC[C@@H]([C@H]2C)[C@@]35OO4)cc1 (single isomer, unassigned) | 0.244 | 0.00727 | 848 | 207 | 28473
C[C@H]1[C@@H](Oc2ccc(CCC(=O)O)cc2)O[C@@H]2OC3(C)CC[C@H]4[C@H](C)CC[C@@H]1[C@@]24OO3 (single isomer, unassigned) | 4 | 0.107 | 3 | 10.4 | 97
CCOC(=O)C(C)Oc1cccc(O[C@H]2O[C@@H]3OC4(C)CC[C@H]5[C@H](C)CC[C@@H]([C@H]2C)[C@@]35OO4)c1 (single isomer, unassigned) | 3.59 | 0.56 | 1 | 2.99 | 5
CO[C@H]1O[C@@H]2O[C@@]3(C)CC[C@H]4[C@H](C)CC[C@@H]([C@H]1C)[C@@]24OO3 [ARTEMETHER] | 3.82 | 1.78 | 23 | 86 | 48
C[C@@H]1CC[C@H]2[C@@H](C)C(=O)O[C@@H]3O[C@@]4(C)CC[C@@H]1[C@]32OO4 [ARTEMISININ] | 4.43 | 8.96 | 6 | 28.3 | 3
C[C@H]1[C@H](OC(=O)CCC(=O)O)O[C@@H]2O[C@@]3(C)CC[C@H]4[C@H](C)CC[C@@H]1[C@@]24OO3 [ARTESUNATE] | 4.58 | 0.989 | 7 | 32.9 | 33
C/C=C/C[C@@H](C)[C@@H](O)[C@H]1C(=O)N[C@@H](CC)C(=O)N(C)CC(=O)N(C)[C@@H](CC(C)C)C(=O)N[C@@H](C(C)C)C(=O)N(C)[C@@H](CC(C)C)C(=O)N[C@@H](C)C(=O)N[C@H](C)C(=O)N(C)[C@@H](CC(C)C)C(=O)N(C)[C@@H](CC(C)C)C(=O)N(C)[C@@H](C(C)C)C(=O)N1C [CYCLOSPORINE] | – | – | 963 | – | 7
